# Results as given in ChEMBL document CHEMBL3414476, “Novel multitarget-directed ligands (MTDLs) with acetylcholinesterase (AChE) inhibitory and serotonergic subtype 4 receptor (5-HT4R) agonist activities as potential agents against Alzheimer's disease: the design of donecopride” (J Med Chem, 2015).
# The source made the active and inactive calls. The calls are words filed in the database; no cut-off is given here.
# How the values were obtained:
# [1] = molecular target: 5-hydroxytryptamine receptor 4 (Homo sapiens) (UniProt Q13639); assay: Displacement of [3H]GR113808 from human 5-HT4R at 10 nM by radioligand binding assay
# Procedure, shortened: (§1)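 Recombinant human 5-HT4 membranes, 2.5 μg protein, incubated in duplicate with 0.2 nM [3H]GR113808 in 25 mM Tris pH 7.4 for 60 min at 25 °C, with or without drug at 10−6 or 10−8 M. Filtered on PEI-presoaked GF/C filters, washed with ice-cold buffer. Nonspecific binding with 30 μM serotonin. Read-out is % inhibition of binding.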
# [2] = molecular target: 5-hydroxytryptamine receptor 4 (Homo sapiens) (UniProt Q13639); assay: Displacement of [3H]GR113808 from human 5-HT4R at 1 uM by radioligand binding assay; procedure, shortened: as §1
# Cholinesterase = Cholinesterase (Equus caballus, UniProt P81908); assay: Inhibition of equine serum BuChE pre-incubated for 5 mins before butyrylthiocholine iodide substrate by Ellman' method
# Procedure, shortened: (§2)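 Ellman assay in 96-well format: 0.3 mM DTNB in phosphate buffer pH 7.4, compound in DMSO, and enzyme (human erythrocyte AChE or equine serum BuChE, 0.05 U final) preincubated 5 min at 25 °C. Started with 10 mM acetyl- or butyrylthiocholine iodide; A412 followed every minute for 10 min, substrate-free blank.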
# [3] = molecular target: 5-hydroxytryptamine receptor 4 (Homo sapiens) (UniProt Q13639); assay: Agonist activity at HA-tagged 5-HT4R (unknown origin) expressed in COS7 cells assessed as cAMP accumulation by HTRF assay; format: functional, cell-based; parameters: concentration or dose not given beside the values; conditions: COS-7
# [4] = molecular target: 5-hydroxytryptamine receptor 4 (Cavia porcellus, UniProt O70528); assay: Displacement of [3H]GR113808 from 5-HT4R in guinea pig brain membranes incubated for 30 mins by radioligand binding assay; format: cell membranes, Membrane
# Acetylcholinesterase [5] = molecular target: T1, Acetylcholinesterase (Homo sapiens, UniProt P22303); assay: Inhibition of human erythrocyte AChE pre-incubated for 5 mins before acetylthiocholine iodide substrate by Ellman' method
# Mus musculus [6] = assay: Toxicity in NMRI mouse assessed as induction of exophtalmy at 2 mg/kg, ip; format: organism-based; parameters: dose 2 mg/kg, route intraperitoneal; conditions: in vivo
# Procedure, shortened: (§3)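 Behavioural and neurological changes scored by standardized observation at 30 min, 3 h and 24 h against controls.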
# Mus musculus [7] = assay: Toxicity in NMRI mouse assessed as induction of irritability at 2 mg/kg, ip; format: organism-based; parameters: dose 2 mg/kg, route intraperitoneal; conditions: in vivo; procedure, shortened: as §3
# Mus musculus [8] = assay: Toxicity in NMRI mouse assessed as induction of hyperactivity at 2 mg/kg, ip; format: organism-based; parameters: dose 2 mg/kg, route intraperitoneal; conditions: in vivo; procedure, shortened: as §3
# [9] = molecular target: Cholinesterase (Equus caballus) (UniProt P81908); assay: Inhibition of equine serum BuChE at 10 uM pre-incubated for 5 mins before butyrylthiocholine iodide substrate by Ellman' method; procedure, shortened: as §2
# Mus musculus [10] = assay: Toxicity in NMRI mouse assessed as effect on spontaneous locomotor activity at 10 mg/kg, ip dosed 30 mins before placing mouse in actimeter; format: organism-based; parameters: dose 10 mg/kg, route intraperitoneal; conditions: in vivo, 0.5 h
# Procedure, shortened: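 Adult male NMRI mice were dosed IP 30 min before being placed individually in an infrared actimeter. Beam interruptions were counted over 30 min. Mean ± SD, n = 9–10, SNK test versus NaCl.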
# Mus musculus [11] = assay: Toxicity in NMRI mouse assessed as toxic symptoms at 1 to 10 mg/kg, ip; format: organism-based; parameters: dose 1-10 mg/kg, route intraperitoneal; conditions: in vivo
# Procedure, shortened: (§4)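 Mice in groups of four received graded IP doses of […]. Behavioural and neurological changes (hypo- or hyperactivity, ataxia, tremors, convulsion, etc.) were scored by standardized observation at 30 min, 3 h and 24 h against controls.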
# Mus musculus [12] = assay: Antidepressant-like activity in NMRI mouse assessed as reduction in immobility time at 0.3 mg/kg, ip administered 30 mins before test; format: functional, organism-based; parameters: dose 0.3 mg/kg
# Procedure, shortened: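 Male NMRI mice given drug in 0.9% NaCl IP 30 min before the test, not pretested. Each mouse swam 6 min in a 12 cm diameter cylinder, water 13 cm deep at 23−24 °C. Immobility was scored over the last 4 min. n = 10−12, SNK test versus NaCl.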
# Mus musculus [13] = assay: Antiamnesic activity in NMRI mouse assessed as reversal of scopolamine-induced spontaneous alteration deficit at 0.3 mg/kg, ip by Y maze test; format: functional, organism-based; parameters: dose 0.3 mg/kg
# Procedure, shortened: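 Male NMRI mice, 3 months old, 35−40 g. Scopolamine 0.5 mg/kg SC 30 min before the Y-maze test; test drug in 0.9% NaCl IP 30 min before. Spontaneous alternation = actual/possible alternations (total arm entries minus two) × 100. n = 10−12. Compared with 50% by univariate t test.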
# Mus musculus [14] = assay: Toxicity in NMRI mouse assessed as induction of hypoactivity at 100 mg/kg, ip; format: organism-based; parameters: dose 100 mg/kg, route intraperitoneal; conditions: in vivo; procedure, shortened: as §4
# [15] = Toxicity in ip dosed NMRI mouse; format: organism-based; conditions: in vivo
# [16] = molecular target: 5-hydroxytryptamine receptor 4 (Homo sapiens) (UniProt Q13639); assay: Activity at 5-HT4R (unknown origin) expressed in COS7 cells assessed as increase in sAPPalpha release relative to 5-HT; format: cell-based; conditions: COS-7
# Mus musculus [17] = assay: Toxicity in NMRI mouse assessed as induction of passivity at 100 mg/kg, ip; format: organism-based; parameters: dose 100 mg/kg, route intraperitoneal; conditions: in vivo; procedure, shortened: as §4
# Mus musculus [18] = assay: Increase in sAPPalpha level in C57BL/6 mouse CSF at 1 mg/kg, ip measured after 90 mins by ELISA method; format: functional, organism-based; parameters: dose 1 mg/kg
# Procedure, shortened: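 Wild-type C57BL/6 mice, 2 months old, n = 7/group. Single IP injection of vehicle (0.9% NaCl, 0.2% DMSO) or drug. After 90 min, CSF was taken from the cisterna magna under anesthesia, frozen at −80 °C and heated at 60 °C for 5 min. sAPPα measured by mouse/rat ELISA read at 620/450 nm. Unpaired t test.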
# Acetylcholinesterase [19] = molecular target: T1, Acetylcholinesterase; assay: Inhibition of human erythrocyte AChE at 10 uM pre-incubated for 5 mins before acetylthiocholine iodide substrate by Ellman' method; procedure, shortened: as §2
# Mus musculus [20] = assay: Antiamnesic activity in NMRI mouse assessed as reversal of scopolamine-induced spontaneous alteration deficit at 0.1 mg/kg, ip co-administered with 0.3 mg/kg DPZ by Y maze test; format: functional, organism-based
# Procedure, shortened: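 Scopolamine 0.5 mg/kg given SC 30 min before the Y-maze test. The reference combination was 0.1 mg/kg IP (30 min before) plus DPZ 0.3 mg/kg SC (20 min before), in 0.9% NaCl vehicle. Percent spontaneous alternation = actual/(total arm entries − 2) × 100. Mean ± SD, n = 10–12, univariate t test versus 50%.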
# Mus musculus [21] = assay: Antiamnesic activity in NMRI mouse assessed as reversal of scopolamine-induced spontaneous alteration deficit at 1 mg/kg, ip by Y maze test; format: functional, organism-based; parameters: dose 1 mg/kg
# Mus musculus [22] = assay: Toxicity in NMRI mouse assessed as induction of ataxia at 10 mg/kg, ip; format: organism-based; parameters: dose 10 mg/kg, route intraperitoneal; conditions: in vivo; procedure, shortened: as §4
# Mus musculus [23] = assay: Toxicity in NMRI mouse assessed as induction of hypoactivity at 10 mg/kg, ip; format: organism-based; parameters: dose 10 mg/kg, route intraperitoneal; conditions: in vivo; procedure, shortened: as §4
# Mus musculus [24] = assay: Toxicity in NMRI mouse assessed as induction of sleep at 10 mg/kg, ip; format: organism-based; parameters: dose 10 mg/kg, route intraperitoneal; conditions: in vivo; procedure, shortened: as §4
# Sequence of Cholinesterase (Equus caballus) (P81908 whole entry): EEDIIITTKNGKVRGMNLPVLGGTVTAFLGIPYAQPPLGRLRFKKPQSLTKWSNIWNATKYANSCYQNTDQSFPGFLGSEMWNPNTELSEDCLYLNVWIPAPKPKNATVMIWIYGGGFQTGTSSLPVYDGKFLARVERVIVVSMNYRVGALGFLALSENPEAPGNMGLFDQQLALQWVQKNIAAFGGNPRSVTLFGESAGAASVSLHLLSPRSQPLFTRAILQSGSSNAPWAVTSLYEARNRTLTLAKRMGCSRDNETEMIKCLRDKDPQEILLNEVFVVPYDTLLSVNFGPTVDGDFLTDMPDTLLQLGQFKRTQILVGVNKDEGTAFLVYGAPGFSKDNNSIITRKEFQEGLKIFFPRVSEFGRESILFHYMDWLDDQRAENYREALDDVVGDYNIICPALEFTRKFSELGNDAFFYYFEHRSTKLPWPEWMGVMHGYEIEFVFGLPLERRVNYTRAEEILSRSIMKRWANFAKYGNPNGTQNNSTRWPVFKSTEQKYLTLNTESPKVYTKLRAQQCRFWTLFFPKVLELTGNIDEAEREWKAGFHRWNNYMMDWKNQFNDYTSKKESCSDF
# Sequence of Cholinesterase (P81908 whole entry): as above
# T1 sequence (P22303 whole entry): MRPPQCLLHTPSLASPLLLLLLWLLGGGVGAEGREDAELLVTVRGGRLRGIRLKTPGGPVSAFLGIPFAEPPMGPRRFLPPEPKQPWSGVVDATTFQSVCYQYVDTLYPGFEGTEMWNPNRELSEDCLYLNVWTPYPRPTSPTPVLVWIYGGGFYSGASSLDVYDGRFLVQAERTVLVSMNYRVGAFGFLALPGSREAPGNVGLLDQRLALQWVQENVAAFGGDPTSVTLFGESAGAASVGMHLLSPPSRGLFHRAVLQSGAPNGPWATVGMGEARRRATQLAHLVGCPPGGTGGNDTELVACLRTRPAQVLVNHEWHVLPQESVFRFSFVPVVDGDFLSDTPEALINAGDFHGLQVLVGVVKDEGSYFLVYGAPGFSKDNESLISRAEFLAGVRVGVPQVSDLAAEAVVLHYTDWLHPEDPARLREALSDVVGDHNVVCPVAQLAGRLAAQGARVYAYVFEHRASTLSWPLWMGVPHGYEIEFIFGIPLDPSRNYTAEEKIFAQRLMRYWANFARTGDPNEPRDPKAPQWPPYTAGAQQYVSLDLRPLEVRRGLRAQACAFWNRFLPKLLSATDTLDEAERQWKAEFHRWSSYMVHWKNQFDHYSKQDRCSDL
# Sequence of 5-hydroxytryptamine receptor 4 (Homo sapiens) (Q13639 whole entry): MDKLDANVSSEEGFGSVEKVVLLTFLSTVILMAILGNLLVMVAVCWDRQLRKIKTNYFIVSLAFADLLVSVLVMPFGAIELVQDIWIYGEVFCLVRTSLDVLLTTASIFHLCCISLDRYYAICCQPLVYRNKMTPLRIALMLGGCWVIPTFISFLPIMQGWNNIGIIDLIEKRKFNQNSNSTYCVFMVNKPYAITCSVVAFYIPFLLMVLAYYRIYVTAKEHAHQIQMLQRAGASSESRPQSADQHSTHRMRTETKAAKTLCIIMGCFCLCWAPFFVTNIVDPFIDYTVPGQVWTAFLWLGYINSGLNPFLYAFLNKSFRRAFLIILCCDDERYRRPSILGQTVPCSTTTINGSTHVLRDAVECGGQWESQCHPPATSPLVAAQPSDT
# Sequence of 5-hydroxytryptamine receptor 4 (O70528 whole entry): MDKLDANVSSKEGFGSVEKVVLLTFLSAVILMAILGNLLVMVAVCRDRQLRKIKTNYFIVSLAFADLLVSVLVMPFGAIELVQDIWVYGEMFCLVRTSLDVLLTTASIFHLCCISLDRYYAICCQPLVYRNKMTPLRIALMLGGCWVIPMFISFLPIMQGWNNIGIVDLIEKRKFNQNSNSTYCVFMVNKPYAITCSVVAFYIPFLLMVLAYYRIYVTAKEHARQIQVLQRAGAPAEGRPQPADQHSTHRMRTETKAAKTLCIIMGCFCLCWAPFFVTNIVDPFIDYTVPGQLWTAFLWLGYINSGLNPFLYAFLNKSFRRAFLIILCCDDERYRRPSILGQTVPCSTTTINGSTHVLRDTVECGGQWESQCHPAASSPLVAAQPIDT
smiles,measurement,setting,value
COc1cc(N)c(Cl)cc1C(=O)CCC1CCN(Cc2ccccc2)CC1,inhibition,[1],41%
same,inhibition,[2],100%
same,IC50,Cholinesterase,1.83 µM
same,Activity,[3],65%
same,Ki,[4],14.3 nM
same,IC50,Acetylcholinesterase [5],8.5 nM
CC(N)Cc1ccccc1 (stereo not given) [AMPHETAMINE],Activity,Mus musculus [6],Toxic
same,Activity,Mus musculus [7],Toxic
same,Activity,Mus musculus [8],Toxic
COc1cc(N)c(Cl)cc1/C(CCC1CCN(CC2CCCCC2)CC1)=N/O,Ki,[4],193 nM
COc1cc(N)c(Cl)cc1C(O)CCC1CCN(CC2CCCCC2)CC1 (stereo not given),IC50,Cholinesterase,3.64 µM
same,Ki,[4],122 nM
same,IC50,Acetylcholinesterase [5],1030 nM
COc1cc(N)c(Cl)cc1C(=O)OCC1CCN(CC2CCCCC2)CC1,IC50,Cholinesterase,4.1 µM
COc1cc(N)c(Cl)cc1C(=O)CCC1CCN(CC2CCNCC2)CC1,inhibition,[9],26%
same,inhibition,[1],69%
same,inhibition,[2],100%
same,Activity,[3],20%
COc1cc(N)c(Cl)cc1C(=O)CCC1CCN(CC2CC2)CC1,IC50,Cholinesterase,6.6 µM
COc1cc(N)c(Cl)cc1C(=O)CCC1CCN(CC2CCCCC2)CC1,Activity,Mus musculus [10],Non-toxic
same,Activity,Mus musculus [11],Non-toxic
same,Activity,Mus musculus [12],Active
same,inhibition,[1],73%
same,inhibition,[2],100%
same,Activity,Mus musculus [13],Active
same,Activity,Mus musculus [14],Toxic
same,IC50,Cholinesterase,3.53 µM
same,Activity,[3],48.3%
same,LD50,[15],75 mg/kg
same,Emax,[16],22.5%
same,Activity,Mus musculus [17],Toxic
same,Activity,Mus musculus [18],Active
COc1cc(N)c(Cl)cc1C(=O)CCC1CCN(CC2CCCC2)CC1,inhibition,[1],58%
same,inhibition,[2],100%
same,IC50,Cholinesterase,6.91 µM
same,Activity,[3],48%
COc1cc(N)c(Cl)cc1C(=O)CCC1CCN(CC2CCCCC2C)CC1 (stereo not given),IC50,Cholinesterase,4.34 µM
COc1cc(N)c(Cl)cc1C(=O)CCC1CCN(Cc2ccncc2)CC1,inhibition,[9],46%
same,Ki,[4],20.6 nM
same,IC50,Acetylcholinesterase [5],121 nM
CO/N=C(\CCC1CCN(CC2CCCCC2)CC1)c1cc(Cl)c(N)cc1OC,IC50,Cholinesterase,7.42 µM
same,inhibition,Acetylcholinesterase [19],33%
CCCCN1CCC(CCC(=O)c2cc(Cl)c(N)cc2OC)CC1,Activity,Mus musculus [20],Active
same,Ki,[4],9.3 nM
same,IC50,Acetylcholinesterase [5],403 nM
COc1cc(N)c(Cl)cc1C(=O)CCC1CCN(CCC2CCCCC2)CC1,IC50,Cholinesterase,6.34 µM
COc1cc2c(cc1OC)C(=O)C(CC1CCN(Cc3ccccc3)CC1)C2 (stereo not given),Activity,Mus musculus [21],Active
COc1cc(N)c(Cl)cc1C(=O)CCC1CCN(Cc2cccnc2)CC1,IC50,Cholinesterase,9.16 µM
same,Ki,[4],20.4 nM
same,IC50,Acetylcholinesterase [5],45 nM
CN(C)CCCN1c2ccccc2Sc2ccc(Cl)cc21 [CHLORPROMAZINE],Activity,Mus musculus [22],Toxic
same,Activity,Mus musculus [23],Toxic
same,Activity,Mus musculus [24],Toxic
COc1cc(N)c(Cl)cc1C(=O)NCC1CCN(CC2CCCCC2)CC1,inhibition,Acetylcholinesterase [19],45%
same,Ki,[4],2.25 nM
COc1cc(N)c(Cl)cc1C(=O)CCC1CCN(CC2CCCCCC2)CC1,inhibition,[1],46%
same,inhibition,[2],99%
same,IC50,Cholinesterase,4 µM
same,Activity,[3],58%
COc1cc(N)c(Cl)cc1C(=O)CCC1CCN(CC2CCC2)CC1,inhibition,[9],47%
